From PubChem
Shown is part of a subset that was picked to be rich in hits.
H69AR growth 86K: growth inhibitors of human H69AR lung tumor cells. H69AR lung tumor viability, ATP luminescence, 72 h; active compounds read low. hit rate 6% among 85,000. viability, % at 10 µM. AID 598;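 active means viability at or below 40%; inactive means viability above 40%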;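 further: multidrug resistant small cell line overexpressing MRP-1 efflux transporter; 100% = mean luminescence of untreated control wells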
bCat KO growth: beta-catenin-lacking colon tumor cell growth suppression; HCT116 beta-catenin knockout viability, CellTiter-Glo, 60 h; active compounds read low; viability, % at 10 µM; hit rate 1.5% among 140,000;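 active means viability at or under a set limit, the compound median less 4 SD, cut at about 6% in these data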;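 further: 0% = Hyamine 1622 control at 20 µM and 100% = untreated cell control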
HUVEC inhibit: inhibitors of human endothelial cell proliferation; HUVEC proliferation, CellTiter-Glo luminescence, 72 h; active compounds read low; viability, % at 10 µM (by protocol); hit rate 1.1% among 86,000;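 active means viability at or below 30%; inactive means viability above 30%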;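 further: 100% = median luminescence of DMSO-only cell control wells on each plate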
Fibroblast inh: blocks proliferation of human lung fibroblasts. hit rate 1.1% among 85,000. AID 719. LL 47 human lung fibroblast viability, ATP luminescence; active compounds read low. viability, % at 10 µM;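 active means viability at or below 50% in the single dose screen; inactive means viability above 50%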;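 further: compound exposure lasted 72 h before the ATP readout; 100% = median luminescence of untreated cell-only wells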
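Test system: LL 47 human lung fibroblasts / Quantity: 1,150 cells in each well / Medium: IMEM growth medium with 15% fetal bovine serum / Incubation: 72 h compound exposure at 37 °C after overnight plating / Detection: CellTiter-Glo luminescence measuring cellular ATP / Read-out: % viability versus median cells-only luminescence / Benchmarks: cell-only wells, no compound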
PTEN del growth: growth suppressors of cells with PTEN tumor suppressor deletion; AID 827; hit rate 1.2% among 140,000; HCT116 PTEN-null viability, CellTiter-Glo, 60 h; active compounds read low; viability, % at 10 µM;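 active means viability at or below a set limit, 4 SD under the median of all tested compounds, cut at about 3.7% in these data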;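 further: PTEN knockout HCT116 line with beta catenin targeted HCT116 as companion control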
Phagocyt inh: blocks phagocytosis by macrophages; inhibition, % at 5 µM; hit rate 0.07% among 110,000; AID 1029; J774A.1 macrophage IgG-bead phagocytosis, imaging;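 active means inhibition above the mean of the plate negative controls plus 5 SD, cut at about 13% in these data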;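 further: phagocytic index as fraction of beads internalized from green versus red external bead signal; plate controls were DMSO negative control for no effect and cytochalasin-D positive control for full effect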
Starred values were filed as active, the others as inactive; nt = no result shown.

SMILES	H69AR growth 86K	bCat KO growth	HUVEC inhibit	Fibroblast inh	PTEN del growth	Phagocyt inh
Fc1cc(F)c2nc(Nc3nc4cc5c(cc4s3)OCO5)sc2c1	nt	1.3*	nt	nt	6	-4
COC(=O)[C@@]1(Cc2ccc(OC)cc2)[C@@H]2C(=CC(=O)[C@H]2CC(=O)C(=O)N2CCCC2)CN1C(=O)c1ccccc1	nt	1.9*	nt	nt	2.0*	nt
Cc1cc2cc(CNC(=O)c3ccc4c(c3)OCO4)ccc2[nH]1	80	nt	98	95	nt	2
COc1cccc(/C=C/C(=O)OCC(=O)N2c3ccccc3NC(=O)C2(C)C)c1	nt	98	nt	nt	100	-2
CCCCNS(=O)(=O)c1ccc2nc(-c3cccnc3)cc(C(=O)NC3CC3)c2c1	nt	0.3*	nt	nt	0.4*	nt
O=C(Nc1ccc2oc(-c3ccccc3)nc2c1)c1cccs1	39*	79	84	91	77	nt
COc1ccc(/C=N/n2c(SC)nnc2-c2ccccc2)c(OC)c1OC	30*	28	43	60	31	0
CC(C)(C)c1ccc(S(=O)(=O)N2CCC(c3nc4ccc(Cl)cc4[nH]3)CC2)cc1	35*	67	67	85	47	nt
CC(C)(C)N(NC(=O)Nc1ccc(F)cc1)C(=O)c1ccccc1	nt	96	nt	nt	89	-5
O=c1[nH]c(SCc2nc3ccccc3n2Cc2ccccc2)nc2ccccc12	nt	2.1*	nt	nt	2.7*	0
CCCCCCc1cc2cc(-c3nnc(-c4ccccc4OC)o3)c(=O)oc2cc1O	3.0*	12	63	72	4	-1
Cc1ccc(-c2nnc(SCC#CCOC(=O)c3cccs3)o2)cc1	99	87	88	99	98	0
CC(=O)n1cc(-c2ccncc2)c2ccccc21	68	86	25*	86	72	-1
N#CC(C#N)=C1C=CC=CN1/C(=C\c1ccco1)C(=O)c1ccc(-c2ccccc2)cc1	nt	1.7*	nt	nt	1.5*	-1
CCOC(=O)C(NC(=O)c1ccc(OC)cc1)(N1CCCC1=O)C(F)(F)F (centres undefined)	nt	101	nt	nt	94	1
O=C(c1ccc(N2C(=O)CCC2=O)cc1)N1CCN(c2ccccc2)CC1	84	100	107	105	94	-1
COC(=O)c1ccc(-c2nc3ccc(C)cc3o2)cc1	26*	11	66	97	10	3
Cn1c(=O)n(CCc2ccccc2)c(=O)c2c1nc1n2CCCN1CCc1ccccc1	92	16	3.7*	46*	16	1
CCOc1cc(-c2cc(-c3ccc(C)o3)nc(N)c2C#N)ccc1O	12*	60	52	83	58	-2
Cc1[nH]nc2c1C(c1ccc(-c3ccc(Cl)cc3)o1)C(C#N)=C(N)O2 (centres undefined)	nt	1.3*	nt	nt	0.7*	0
COc1ccc2[nH]c(C)c(CCN(Cc3cccs3)C(=S)Nc3ccc(F)cc3)c2c1	37*	62	88	100	63	0
COc1cc(C(=O)NC(=S)Nc2ccc3c(c2)C(=O)N(C)C3=O)cc(OC)c1OC	nt	96	nt	nt	98	-4
Cc1ccc(NC(=O)NC(=O)CSc2nnc(-c3ccc(Cl)cc3Cl)n2N)c(C)c1	nt	97	nt	nt	98	-1
O=C1NC(c2cccs2)Nc2ccccc21 (centres undefined)	61	84	100	100	66	0
COc1ccc(NC(=O)N(Cc2ccc3c(c2)OCO3)C2CC(=O)N(c3ccc(OC)cc3)C2=O)cc1 (centres undefined)	40*	87	88	97	83	-2
SMILES	H69AR growth 86K	bCat KO growth	HUVEC inhibit	Fibroblast inh	PTEN del growth	Phagocyt inh
O=S1(=O)c2ccccc2N=NN1Cc1ccc(Cl)c(Cl)c1	1.6*	84	31	8.7*	86	2
CN(C)/C=C/C(=O)c1ccc(N2CCN(c3ncc(C(F)(F)F)cc3Cl)CC2)cc1	0.8*	2.1*	2.3*	52	10	-1
COc1ccc(C(=O)O/N=C(\N)Cc2ccc(Cl)cc2)cc1OC	nt	0.9*	nt	nt	2.4*	nt
CCCCCn1c(N2CCN(c3cccc(Cl)c3)CC2)nc2c1c(=O)[nH]c(=O)n2C	59	65	85	99	56	0
COC(=O)c1cc2ccsc2n1Cc1nc(-c2ccc(Cl)cc2)oc1C	68	73	102	76	77	0
O=C(/C=C/c1ccc(Br)cc1)N1CCN(c2cccc(C(F)(F)F)c2)CC1	nt	66	nt	nt	69	-10
O=C(N/N=C/c1cn(-c2ccccc2)nc1-c1cc2ccccc2o1)c1cccnc1	nt	7	nt	nt	3.5*	-1
CC(=O)C1=C(c2ccccc2)OC(N)=C(C#N)C1c1ccccc1C (centres undefined)	nt	77	nt	nt	74	-6
COc1ccc(C(=O)NC(C)c2nnc(SCC(=O)Nc3nc(C)cs3)n2C)cc1 (centres undefined)	95	98	94	109	91	nt
O=C(N/N=C/c1ccccc1OC(=O)c1ccc2c(c1)OCO2)c1cccc(F)c1	nt	5.0*	nt	nt	3.4*	-5
c1ccc(C2=Nc3ccccc3SC2c2nc3ccccc3[nH]2)cc1 (centres undefined)	73	71	84	105	72	-1
Cc1ccc(-c2cc(-c3ccc(F)cc3)c(C#N)c(N)n2)o1	nt	94	nt	nt	87	0
CC(C)c1nnc(NC(=O)Cn2nc(-c3ccc4c(c3)OCCO4)ccc2=O)s1	89	104	94	98	102	0
COC(=O)c1ccccc1NC1=C/C(=N\S(=O)(=O)c2cccs2)c2ccccc2C1=O	23*	1.8*	4.0*	5.7*	1.7*	1
O=C(NCCCO)C(=O)NCCc1ccc(Cl)cc1	nt	105	nt	nt	96	-2
Cc1cccc(Nc2nc(NCc3ccco3)nc(N3CCOCC3)n2)c1	53	12	7.9*	84	13	0
COc1ccc(C(=O)c2ccc(OC)cc2O)c(O)c1	32*	64	90	89	86	-1
COc1ccc(N(C(=O)Cc2cccs2)C(C(=O)NC2CCCCC2)c2cccn2C)cc1OC (centres undefined)	76	94	92	95	81	nt
O=C(Nc1cccnc1Cl)C1c2ccccc2Oc2ccccc21	91	74	102	105	85	nt
O=C(OCC(=O)N1CCN(c2ccccc2)CC1)C1=COCCO1	34*	95	91	93	101	0
